Values belong to the compound of their own block, whether it stands above or below them. Positions of bridges follow the written chain, without caps; N, C: chain ends. Residues, ends and D or L forms follow the SMILES beside them.
Tests used:
[1] = Stability of the compound in 0.2 M potassium phosphate buffer at pH 7.7 assessed as hydrolysis by measuring Ile/Phe + DiHPe level in presence of pronase; format: ADME
How it was run: (§1)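 Pronase digest in 0.2 M potassium phosphate buffer, pH 7.7, substrate:enzyme 5:1. Half the enzyme added at start and half after 18 h at 37 °C, then incubated 4 h more. Released amino acids quantified by amino acid analysis.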

[2] = Stability of the compound in 0.2 M potassium phosphate buffer at pH 7.7 assessed as hydrolysis by measuring Leu/Lys level in presence of pronase; format: ADME; how it was run: as §1
[3] = Stability of the compound in 0.2 M potassium phosphate buffer at pH 7.7 assessed as hydrolysis by measuring Gly level in presence of pronase; format: ADME; how it was run: as §1
[4] = Stability of the compound in 0.2 M potassium phosphate buffer at pH 7.7 assessed as hydrolysis by measuring Asn/Gln level in presence of pronase; format: ADME; how it was run: as §1
[5] = Stability of the compound in 0.2 M potassium phosphate buffer at pH 7.7 assessed as hydrolysis by measuring Ile/Phe + DiHPe level in presence of pronase and aminopeptidase M; format: ADME
How it was run: (§2)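 Pronase digest in 0.2 M potassium phosphate, pH 7.7, substrate:enzyme 5:1, 37 °C, enzyme split over 18 h + 4 h. Digest acidified, clarified and lyophilized, then treated with aminopeptidase M (0.2 M potassium phosphate, pH 7.7, substrate:enzyme 1:1.5, 3 h, 37 °C). Amino acid analysis.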

[6] = Stability of the compound in 0.2 M potassium phosphate buffer at pH 7.7 assessed as hydrolysis by measuring Leu/Lys level in presence of pronase and aminopeptidase M; format: ADME; how it was run: as §2
[7] = Stability of the compound in 0.2 M potassium phosphate buffer at pH 7.7 assessed as hydrolysis by measuring Gly level in presence of pronase and aminopeptidase M; format: ADME; how it was run: as §2
[8] = Stability of the compound in 0.2 M potassium phosphate buffer at pH 7.7 assessed as hydrolysis by measuring Asn/Gln level in presence of pronase and aminopeptidase M; format: ADME; how it was run: as §2
[9] = Stability of the compound in 0.2 M potassium phosphate buffer at pH 7.7 assessed as hydrolysis by measuring Ile/Phe + DiHPe level in presence of alpha-amylase preparation; format: ADME
[10] = Stability of the compound in 0.2 M potassium phosphate buffer at pH 7.7 assessed as hydrolysis by measuring Tyr level in presence of alpha-amylase preparation; format: ADME
[11] = Stability of the compound in 0.2 M potassium phosphate buffer at pH 7.7 assessed as hydrolysis by measuring Leu/Lys level in presence of alpha-amylase preparation; format: ADME
[12] = Stability of the compound in 0.2 M potassium phosphate buffer at pH 7.7 assessed as hydrolysis by measuring Gly level in presence of alpha-amylase preparation; format: ADME
[13] = Stability of the compound in 0.2 M potassium phosphate buffer at pH 7.7 assessed as hydrolysis by measuring Asn/Gln level in presence of alpha-amylase preparation; format: ADME
[14] = Stability of the compound in 0.2 M potassium phosphate buffer at pH 7.7 assessed as hydrolysis by measuring Ile/Phe + DiHPe level in presence of alpha-amylase preparation and aminopeptidase M; format: ADME
[15] = Stability of the compound in 0.2 M potassium phosphate buffer at pH 7.7 assessed as hydrolysis by measuring Tyr level in presence of alpha-amylase preparation and aminopeptidase M; format: ADME
[16] = Stability of the compound in 0.2 M potassium phosphate buffer at pH 7.7 assessed as hydrolysis by measuring Leu/Lys level in presence of alpha-amylase preparation and aminopeptidase M; format: ADME
[17] = Stability of the compound in 0.2 M potassium phosphate buffer at pH 7.7 assessed as hydrolysis by measuring Gly level in presence of alpha-amylase preparation and aminopeptidase M; format: ADME
[18] = Stability of the compound in 0.2 M potassium phosphate buffer at pH 7.7 assessed as hydrolysis by measuring Asn/Gln level in presence of alpha-amylase preparation and aminopeptidase M; format: ADME
[19] = Stability of the compound in […] potassium phosphate buffer at […] assessed as hydrolysis by measuring Ile/Phe + DiHPe level in presence of alpha-amylase preparation and cyclohexadiene; format: ADME
How it was run: (§3)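 Aspergillus oryzae α-amylase preparation, 1 mg per 0.9 µmol peptide, in potassium phosphate buffer pH 7, with 1,4-cyclohexadiene (10 µL) and toluene, under N2, 37 °C, 17 h. Adjusted to pH 2.2 for amino acid analysis. Phe from a control of constituent amino acids plus enzyme subtracted to give Phe in residue 3.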

[20] = Stability of the compound in 0.2 M potassium phosphate buffer at […] assessed as hydrolysis by measuring Tyr level in presence of alpha-amylase preparation and cyclohexadiene; format: ADME; how it was run: as §3
[21] = Stability of the compound in […] assessed as hydrolysis by measuring Leu/Lys level in presence of alpha-amylase preparation and cyclohexadiene; format: ADME; conditions: buffer; how it was run: as §3
[22] = Stability of the compound in 0.2 M potassium phosphate buffer at […] assessed as hydrolysis by measuring Gly level in presence of alpha-amylase preparation and cyclohexadiene; format: ADME; how it was run: as §3
[23] = Stability of the compound in […] assessed as hydrolysis by measuring Asn/Gln level in presence of alpha-amylase preparation and cyclohexadiene; format: ADME; conditions: buffer; how it was run: as §3
[24] = Stability of the compound in 0.2 M potassium phosphate buffer at pH 7.7 assessed as hydrolysis by measuring Ile/Phe + DiHPe level in presence of papain and aminopeptidase M; format: ADME
How it was run: (§4)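 Papain digest in 0.5 M ammonium acetate, pH 5.3, with 0.15% mercaptoethanol, substrate:enzyme 20:1, 6 h at 37 °C. Acidified, clarified and lyophilized, then aminopeptidase M digest in 0.2 M potassium phosphate, pH 7.7, substrate:enzyme 1:1.5, 3 h at 37 °C. Amino acid analysis.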

[25] = Stability of the compound in 0.2 M potassium phosphate buffer at pH 7.7 assessed as hydrolysis by measuring Tyr level in presence of papain and aminopeptidase M; format: ADME; how it was run: as §4
[26] = Stability of the compound in 0.2 M potassium phosphate buffer at pH 7.7 assessed as hydrolysis by measuring Asn/Gln level in presence of papain and aminopeptidase M; format: ADME; how it was run: as §4
[27] = Stability of the compound in 0.2 M potassium phosphate buffer at pH 7.7 assessed as hydrolysis by measuring Leu/Lys level in presence of papain and aminopeptidase M; format: ADME; how it was run: as §4
[28] = Stability of the compound in 0.2 M potassium phosphate buffer at pH 7.7 assessed as hydrolysis by measuring Gly level in presence of papain and aminopeptidase M; format: ADME; how it was run: as §4
[29] = Stability of the compound in phosphate buffer at pH 7.5 in presence of rat kidney homogenates; format: ADME, tissue-based; conditions: tissue homogenate
How it was run: (§5)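 DiHPhe incubated with rat kidney or liver homogenate in phosphate buffer, pH 7.5, then checked for conversion to Phe.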

[30] = Stability of the compound in phosphate buffer at pH 7.5 in presence of rat liver homogenates; format: ADME, tissue-based; conditions: tissue homogenate; how it was run: as §5
Gallus gallus = species on record: Gallus gallus; test: Vasodepressor activity in chicken; format: functional
Rattus norvegicus [31] = test: Antidiuretic activity in iv dosed water loaded rat; format: functional, Urine
How it was run: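 Water-loaded rats under ethanol anesthesia, peptide given intravenously. Potency referenced to the USP Posterior Pituitary Reference Standard.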

Rattus norvegicus [32] = species on record: Rattus norvegicus; test: Vasopressor activity in phenoxybenzamine-treated rat; format: functional
How it was run: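 Phenoxybenzamine-treated rats under urethane anesthesia. Potency referenced to the USP Posterior Pituitary Reference Standard.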

[33] = Oxytocic activity in isolated rat uterus strips in Mg2+-free van Dyke-Hastings solution
[34] = Oxytocic activity in isolated rat uterus strips in Mg2+-free solution

- Drug degradation [1]: 38 mol%
- Drug degradation [2]: 46 mol%
- Drug degradation [3]: 44 mol%
- Drug degradation [4]: 86 mol%
- Drug degradation [5]: 65 mol%
- Drug degradation [6]: 65 mol%
- Drug degradation [7]: 54 mol%
- Drug degradation [8]: 124 mol%
- Drug degradation [9]: 75 mol%
- Drug degradation [10]: 26 mol%
- Drug degradation [11]: 72 mol%
- Drug degradation [12]: 50 mol%
- Drug degradation [13]: 72 mol%
- Drug degradation [14]: 82 mol%
- Drug degradation [15]: 35 mol%
- Drug degradation [16]: 85 mol%
- Drug degradation [17]: 60 mol%
- Drug degradation [18]: 90 mol%
- Drug degradation [19]: 51 mol%
- Drug degradation [20]: 23 mol%
- Drug degradation [21]: 57 mol%
- Drug degradation [22]: 38 mol%
- Drug degradation [23]: 86 mol%
- Drug degradation [24]: 13 mol%
- Drug degradation [25]: 30 mol%
- Drug degradation [26]: 14 mol%
- Drug degradation [27]: 14 mol%
- Drug degradation [28]: 13 mol%
SMILES: CC[C@H](C)[C@H](NC(=O)[C@H](Cc1ccc(O)cc1)NC(=O)[C@@H](N)CS(=O)(=O)O)C(=O)N[C@@H](CCC(N)=O)C(=O)N[C@@H](CC(N)=O)C(=O)N[C@@H](CS(=O)(=O)O)C(=O)N1CCC[C@H]1C(=O)N[C@@H](CC(C)C)C(=O)NCC(N)=O

- Stability [29]: Stable
- Stability [30]: Stable
SMILES: N[C@@H](CC1=CCC=CC1)C(=O)O

SMILES: CC[C@H](C)[C@@H]1NC(=O)[C@H](Cc2ccc(O)cc2)NC(=O)[C@@H](N)CSSC[C@@H](C(=O)N2CCC[C@H]2C(=O)N[C@@H](CCCCN)C(=O)NCC(N)=O)NC(=O)[C@H](CC(N)=O)NC(=O)[C@H](CCC(N)=O)NC1=O (H-CYIQNCPKG-NH2; disulfide 1-6)
- Activity (Gallus gallus): 190 U/mg
- Activity (Rattus norvegicus [31]): 24 U/mg
- Activity (Rattus norvegicus [32]): 130 U/mg
- Activity [33]: 78 U/mg

SMILES: NCCCC[C@H](NC(=O)[C@@H]1CCCN1C(=O)[C@@H]1CSSC[C@H](N)C(=O)N[C@@H](Cc2ccc(O)cc2)C(=O)N[C@@H](CO)C(=O)N[C@@H](CCC(N)=O)C(=O)N[C@@H](CC(N)=O)C(=O)N1)C(=O)NCC(N)=O (H-CYSQNCPKG-NH2; disulfide 1-6)
- Activity (Gallus gallus): <0.01 U/mg
- Activity (Rattus norvegicus [31]): 0.08 U/mg
- Activity (Rattus norvegicus [32]): <0.01 U/mg
- Activity [33]: <0.01 U/mg

SMILES: NCCCC[C@H](NC(=O)[C@@H]1CCCN1C(=O)[C@@H]1CSSC[C@H](N)C(=O)N[C@@H](Cc2ccc(O)cc2)C(=O)N[C@@H](Cc2ccc(O)cc2)C(=O)N[C@@H](CCC(N)=O)C(=O)N[C@@H](CC(N)=O)C(=O)N1)C(=O)NCC(N)=O (H-CYYQNCPKG-NH2; disulfide 1-6)
- Activity (Gallus gallus): 0.08 U/mg
- Activity (Rattus norvegicus [31]): 0.18 U/mg
- Activity (Rattus norvegicus [32]): 0.07 U/mg
- Activity [34]: <=0.01 U/mg
